Data on three compounds can be found in ChEMBL document CHEMBL4052588, “Design of a Biased Potent Small Molecule Inhibitor of the Bromodomain and PHD Finger-Containing (BRPF) Proteins Suitable for Cellular and in Vivo Studies” (J Med Chem, 2017).

Series [1] has as its target T1, Bromodomain-containing protein 9 (Homo sapiens) (UniProt Q9H8M2).
T1 sequence (whole entry): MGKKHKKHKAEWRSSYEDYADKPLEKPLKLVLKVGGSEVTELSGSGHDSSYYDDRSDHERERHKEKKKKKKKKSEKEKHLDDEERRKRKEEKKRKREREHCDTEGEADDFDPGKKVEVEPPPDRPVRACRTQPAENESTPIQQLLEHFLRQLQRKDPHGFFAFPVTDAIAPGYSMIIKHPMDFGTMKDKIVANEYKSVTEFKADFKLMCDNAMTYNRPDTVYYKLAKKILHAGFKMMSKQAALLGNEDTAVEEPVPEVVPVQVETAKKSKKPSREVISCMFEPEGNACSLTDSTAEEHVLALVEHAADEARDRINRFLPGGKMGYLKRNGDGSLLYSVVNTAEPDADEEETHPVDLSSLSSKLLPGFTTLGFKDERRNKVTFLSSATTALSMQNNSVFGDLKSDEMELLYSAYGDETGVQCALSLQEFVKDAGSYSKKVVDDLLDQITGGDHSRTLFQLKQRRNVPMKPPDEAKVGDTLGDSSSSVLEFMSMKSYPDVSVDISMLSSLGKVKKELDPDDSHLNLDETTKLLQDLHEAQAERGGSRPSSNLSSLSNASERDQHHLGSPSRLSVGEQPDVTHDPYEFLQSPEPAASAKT

For series [2], the target named is T2, Bromodomain-containing protein 9 (Homo sapiens, UniProt Q9H8M2).
T2 sequence (Q9H8M2 whole entry): T1 sequence (whole entry)
Nature of the series: Inhibition of human His tagged BRD9 incubated for 30 mins followed by addition of biotinylated peptide and further incubation for 30 mins measured by AlphaScreen assay.

The target in series [3] is T3, Peregrin (Homo sapiens, UniProt P55201).
T3 sequence (P55201 whole entry): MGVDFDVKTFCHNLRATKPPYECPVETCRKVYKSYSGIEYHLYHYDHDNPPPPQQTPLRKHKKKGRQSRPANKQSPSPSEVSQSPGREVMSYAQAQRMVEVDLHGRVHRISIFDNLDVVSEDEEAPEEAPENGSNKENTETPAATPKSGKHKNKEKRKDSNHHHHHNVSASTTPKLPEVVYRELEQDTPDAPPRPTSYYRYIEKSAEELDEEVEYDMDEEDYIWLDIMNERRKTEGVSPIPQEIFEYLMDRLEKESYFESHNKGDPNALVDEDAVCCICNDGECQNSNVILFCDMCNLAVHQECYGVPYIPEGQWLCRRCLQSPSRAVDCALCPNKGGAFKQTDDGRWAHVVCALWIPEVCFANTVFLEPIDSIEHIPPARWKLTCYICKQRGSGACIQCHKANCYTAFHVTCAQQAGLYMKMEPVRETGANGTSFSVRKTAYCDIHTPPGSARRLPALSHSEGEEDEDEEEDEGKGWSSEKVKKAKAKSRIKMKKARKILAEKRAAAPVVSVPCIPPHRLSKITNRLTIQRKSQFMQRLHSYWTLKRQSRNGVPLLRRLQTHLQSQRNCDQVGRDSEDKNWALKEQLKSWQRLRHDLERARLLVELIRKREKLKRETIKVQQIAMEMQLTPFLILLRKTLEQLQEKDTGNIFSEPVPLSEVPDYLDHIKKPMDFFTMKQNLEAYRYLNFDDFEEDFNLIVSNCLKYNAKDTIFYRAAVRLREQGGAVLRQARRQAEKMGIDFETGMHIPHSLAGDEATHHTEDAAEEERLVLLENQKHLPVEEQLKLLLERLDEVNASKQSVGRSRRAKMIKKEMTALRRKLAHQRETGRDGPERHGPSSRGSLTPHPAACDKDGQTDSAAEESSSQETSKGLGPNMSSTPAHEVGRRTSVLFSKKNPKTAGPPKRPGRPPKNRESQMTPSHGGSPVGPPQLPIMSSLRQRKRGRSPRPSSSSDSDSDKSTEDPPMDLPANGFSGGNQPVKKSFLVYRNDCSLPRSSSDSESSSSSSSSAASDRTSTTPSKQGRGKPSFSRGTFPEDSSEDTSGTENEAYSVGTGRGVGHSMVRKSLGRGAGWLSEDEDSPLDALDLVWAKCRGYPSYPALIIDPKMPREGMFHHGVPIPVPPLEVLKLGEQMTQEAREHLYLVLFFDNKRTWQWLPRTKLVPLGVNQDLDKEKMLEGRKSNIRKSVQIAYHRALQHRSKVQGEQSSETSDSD
Nature of the series: Inhibition of human His tagged BRPF1 incubated for 30 mins followed by addition of biotinylated peptide and further incubation for 30 mins measured by AlphaScreen assay. A digest of the protocol: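 Independent AlphaScreen biochemical confirmation of BRPF bromodomain inhibition, with BRD9 and BRD4(BD1) as counter-screens. Test compound was serially diluted from a 100 mM DMSO stock.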
For orientation: Bead proximity is the source of the signal in Alpha formats.

Series [4] addresses Histone acetyltransferase KAT2B (Homo sapiens, UniProt Q92831). Nature of the series: Inhibition of human PCAF expressed in Escherichia coli BL21 after 1 hr by BROMOscan assay.
Series [5] has as its system HuP-T4. Nature of the series: Growth inhibition of human HUPT4 cells after 72 hrs. The format is functional. Conditions: HuP-T4, 72 h.
Series [6] concerns COLO 205. Nature of the series: Growth inhibition of human COLO205 cells after 72 hrs. The format is functional. Particulars: COLO 205, 72 h.
The nature of series [7]: Cmax in CD-1 mouse blood at 3 mg/kg, po. Also noted: dose 3 mg/kg, route oral. Conditions: whole blood. It counts as ADME, organism-based. A digest of the protocol: (§1)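 Female CD-1 mice (n = 3), single dosing: intravenous 1.0 mg/kg, or oral 3.0 mg/kg given as a suspension. Blood levels were followed over time to derive clearance, volume of distribution, elimination half-life, Cmax, Tmax, AUC0−∞, oral bioavailability and fraction absorbed.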

Series [8] in a line: Volume of distribution in CD-1 mouse blood at 1 mg/kg, iv administered as bolus. The format is ADME, organism-based. Particulars: whole blood. A digest of the protocol: as §1
The nature of series [9]: Intrinsic clearance in mouse liver microsomes. The format is ADME, microsome. Conditions: read-out: CLH. In general terms: Microsomes from liver hold many membrane-bound enzymes, among them those of drug oxidation.

The ΔTm is the change in melting temperature against a reference sample. As a reminder, the IC50 is the point on the concentration scale where inhibition reaches its midpoint. The GI50 is the concentration that inhibits growth by half. By Cmax is commonly meant the highest concentration seen after dosing. The term Vd denotes the apparent volume that relates the amount in the body to the concentration in plasma or blood. The low end stands for little distribution into tissue, the high end for wide distribution into tissue.

Molecules are shown by their SMILES.

Histone acetyltransferase KAT2B, sequence (Q92831 whole entry): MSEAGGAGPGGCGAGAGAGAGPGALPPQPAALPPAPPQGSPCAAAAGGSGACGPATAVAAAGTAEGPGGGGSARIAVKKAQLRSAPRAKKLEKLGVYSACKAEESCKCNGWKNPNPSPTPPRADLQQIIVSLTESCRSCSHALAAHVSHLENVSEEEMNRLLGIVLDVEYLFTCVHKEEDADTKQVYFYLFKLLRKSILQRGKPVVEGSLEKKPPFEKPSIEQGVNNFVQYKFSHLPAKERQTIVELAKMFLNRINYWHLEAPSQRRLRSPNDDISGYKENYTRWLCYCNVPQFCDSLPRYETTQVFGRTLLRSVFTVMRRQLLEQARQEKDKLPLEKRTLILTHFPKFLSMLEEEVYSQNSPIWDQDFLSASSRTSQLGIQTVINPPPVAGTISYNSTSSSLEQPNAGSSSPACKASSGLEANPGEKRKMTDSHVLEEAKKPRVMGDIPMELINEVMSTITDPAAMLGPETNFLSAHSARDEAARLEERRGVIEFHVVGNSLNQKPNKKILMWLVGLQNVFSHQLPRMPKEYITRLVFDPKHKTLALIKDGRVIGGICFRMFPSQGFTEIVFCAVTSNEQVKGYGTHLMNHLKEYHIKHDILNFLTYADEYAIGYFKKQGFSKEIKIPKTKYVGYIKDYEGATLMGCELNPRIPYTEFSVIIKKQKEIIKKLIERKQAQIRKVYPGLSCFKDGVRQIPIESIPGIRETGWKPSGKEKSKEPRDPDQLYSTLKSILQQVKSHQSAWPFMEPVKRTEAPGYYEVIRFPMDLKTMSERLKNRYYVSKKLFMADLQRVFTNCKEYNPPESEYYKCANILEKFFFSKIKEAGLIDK

As for `Cc1cc(C#N)ccc1S(=O)(=O)Nc1ccc2c(ccc(=O)n2C)c1`, the ΔTm in series [1] is 2.2 °C.
Turning to `CCc1cc2cc(NS(=O)(=O)c3ccc(C#N)cc3)ccc2n(CC)c1=O`, the values for the IC50 in series [2], in series [3] and in series [4] were greater than 20000 nM, greater than 20000 nM and greater than 100000 nM, respectively.
For `Cc1cc2cc(NS(=O)(=O)c3ccc(C#N)cc3)ccc2n(C)c1=O`, the GI50 in series [5] and in [6] was 1000 to 10000 nM each time. In addition, the Cmax in series [7] came out at 4 µM. Moreover, the IC50 in series [2] worked out at 1100 nM; in series [3], 140 nM. In series [8], this compound came in with a Vd of 0.7 L/kg. Also, the microsomal CLint in series [9] worked out at 14 µL/min/mg. Moreover, the ΔTm in series [1] worked out at 3.5 °C.
